Test results: ChEMBL document CHEMBL3393022, “Ligand-induced conformational change of Plasmodium falciparum AMA1 detected using 19F NMR” (J Med Chem, 2014)
Activity calls are given as the source filed them. No cut-off for these calls is given here. Residues, ends and D or L forms follow the SMILES beside them.

Assays:
[1] = biological target: T1, Apical membrane antigen 1 (Plasmodium falciparum (isolate 3D7)) (UniProt Q7KQK5); assay: Binding affinity to Plasmodium falciparum 3D7 5F-Trp-tagged AMA1 assessed as downfield shifts of W110 peak by 19F-NMR spectroscopy in presence of R1/RON2L
T1 sequence (whole entry): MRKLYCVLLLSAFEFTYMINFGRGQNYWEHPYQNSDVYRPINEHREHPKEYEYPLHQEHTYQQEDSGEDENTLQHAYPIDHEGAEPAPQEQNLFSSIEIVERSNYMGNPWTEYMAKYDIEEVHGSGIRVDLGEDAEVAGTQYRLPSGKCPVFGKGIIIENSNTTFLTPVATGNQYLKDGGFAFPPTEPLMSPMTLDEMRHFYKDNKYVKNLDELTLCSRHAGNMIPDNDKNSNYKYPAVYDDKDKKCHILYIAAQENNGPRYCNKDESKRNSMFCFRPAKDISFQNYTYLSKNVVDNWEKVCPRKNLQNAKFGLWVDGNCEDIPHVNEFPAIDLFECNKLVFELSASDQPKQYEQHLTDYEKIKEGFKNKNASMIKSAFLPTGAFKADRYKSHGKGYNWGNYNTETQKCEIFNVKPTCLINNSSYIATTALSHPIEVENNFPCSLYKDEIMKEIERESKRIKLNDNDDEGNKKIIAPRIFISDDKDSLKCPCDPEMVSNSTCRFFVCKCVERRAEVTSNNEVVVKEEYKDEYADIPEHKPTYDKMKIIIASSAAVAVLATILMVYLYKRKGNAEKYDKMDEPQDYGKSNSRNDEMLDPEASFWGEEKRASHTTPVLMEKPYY

[2] = biological target: T2, Apical membrane antigen 1 (Plasmodium falciparum (isolate 3D7), UniProt Q7KQK5); assay: Binding affinity to Plasmodium falciparum 3D7 AMA1 (108 to 434) expressed in Escherichia coli BL21(DE3) by SPR analysis
T2 sequence (Q7KQK5 whole entry): T1 sequence (whole entry)
Method in brief: (§1)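 SPR at 25 °C in PBS–0.1% Tween, flow 30 μL/min, with AMA1 immobilised on a GLC chip. Peptides were injected for 8 min at 50–3.125 nM, with 800 s dissociation. A lane without AMA1 and buffer or DMSO signals were subtracted. Regeneration used 0.85% phosphoric acid.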

[3] = biological target: T1, Apical membrane antigen 1 (Plasmodium falciparum (isolate 3D7)); assay: Binding affinity to Plasmodium falciparum 3D7 5F-Trp-tagged AMA1 F367W mutant assessed as decrease in the W367 line width at 1 and 3 mM by 19F-NMR spectroscopy in presence of R1/RON2L
Method in brief: (§2)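 5F-Trp-labelled 3D7 PfAMA1(108–434) F367W from E. coli BL21(DE3), induced with 1 mM IPTG for 3 h after glyphosate/Phe/Tyr/5F-Trp, refolded and purified into 20 mM phosphate pH 7.4. Small-molecule ligands were added from 100 mM stocks in H2O, ethanol or DMSO to 1 and 3 mM. 19F spectra: 2K scans, 8K complex points, 150 ppm sweep width, under 40 min, compared with free protein.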

[4] = biological target: T1, Apical membrane antigen 1 (Plasmodium falciparum (isolate 3D7)); assay: Binding affinity to Plasmodium falciparum 3D7 5F-Trp-tagged AMA1 F367W mutant at 1 and 3 mM by 19F-NMR spectroscopy in presence of R1/RON2L
Method in brief: as §2

[5] = biological target: Apical membrane antigen 1 (Plasmodium falciparum (isolate 3D7), UniProt Q7KQK5, F367W); assay: Binding affinity to Plasmodium falciparum 3D7 AMA1 F367W mutant expressed in Escherichia coli BL21(DE3) at 1 and 3 mM by SPR analysis
[6] = biological target: Apical membrane antigen 1 (Plasmodium falciparum (isolate 3D7), UniProt Q7KQK5); assay: Binding affinity to Plasmodium falciparum 3D7 AMA1 373W insertion mutant expressed in Escherichia coli BL21(DE3) by SPR analysis
Method in brief: as §1

In the case of `CC[C@H](C)[C@H](NC(=O)[C@H](CCC(N)=O)NC(=O)[C@H](CCC(N)=O)NC(=O)[C@@H]1CCCN1C(=O)[C@@H]1CCCN1C(=O)[C@H](CO)NC(=O)[C@H](CCSC)NC(=O)[C@H](CCCNC(=N)N)NC(=O)[C@@H](NC(=O)[C@@H](NC(=O)[C@H](Cc1ccccc1)NC(=O)[C@@H](N)CS)[C@@H](C)O)[C@@H](C)O)C(=O)N[C@@H](CS)C(=O)O` (H-CFTTRMSPPQQIC-OH), the Activity [1] is reported as “Active” and the Kd [2] is reported as 40000 nM.
`Nc1cc(N)cc(-c2nc3ccccc3[nH]2)c1` was tested, and the Activity [3] was “inactive”, the Activity [1] was “Active” and the Activity [4] was “Active”.
`Cc1nc(N)sc1-c1ccc(N)cc1` was tested, and the Activity [3] was “Dose-dependent effect” and the Activity [1] was “Dose-dependent effect”.
For `Nc1ccc2nc(N3CCCCC3)[nH]c2c1`, the Activity [3] was “inactive”, the Activity [1] was “Dose-dependent effect” and the Activity [4] was “Active”.
With H-VFAEFLPLFSKFGSRMHILK-OH the Kd [5] was 20 nM, the Kd [6] was 50 nM and the Activity [1] was “Active”. For the same molecule, the Kd [2] was 23 nM.
